Measurements from ChEMBL document CHEMBL1128722, “Mechanism-based isocoumarin inhibitors for human leukocyte elastase. Effect of the 7-amino substituent and 3-alkoxy group in 3-alkoxy-7-amino-4-chloroisocoumarins on inhibitory potency” (J Med Chem, 1995).
Blank lines part the entries; values can stand above or below the compound they belong to. Active and inactive are the calls of the source. The calls are words filed in the database; no cut-off is given here.

Legend:
[1] = target: T1, Chymotrypsin-like elastase family member 2A (Sus scrofa) (UniProt P08419); assay: The second order inactivation rate constant was expressed as inhibition of porcine pancreatic elastase (PPE). Inhibitor concentrations were 34-56 uM
T1 sequence (whole entry): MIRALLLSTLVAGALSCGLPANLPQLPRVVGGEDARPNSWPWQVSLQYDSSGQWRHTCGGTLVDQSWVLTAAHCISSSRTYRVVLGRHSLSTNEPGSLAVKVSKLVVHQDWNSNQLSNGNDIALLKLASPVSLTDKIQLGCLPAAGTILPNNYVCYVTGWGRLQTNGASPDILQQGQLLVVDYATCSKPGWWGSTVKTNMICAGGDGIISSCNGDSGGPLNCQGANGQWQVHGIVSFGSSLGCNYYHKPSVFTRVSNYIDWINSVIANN
Method in brief: (§1)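 Kitz–Wilson incubation method. Enzyme was preincubated with inhibitor (added in DMSO) in 0.1 M HEPES, 0.5 M NaCl, pH 7.5, at 25 °C. Aliquots were taken over time and diluted into pNA substrate: HLE MeO-Suc-Ala-Ala-Pro-Val-pNA (0.2–0.5 mM), PPE Suc-Ala-Ala-Ala-pNA, ChT and Cat G Suc-Val-Pro-Phe-pNA (0.4–0.5 mM). Release was read at 410 nm. kobs/[I] from ln(v0/vt) vs time. Mean of two determinations. Fast rates measured with equimolar inhibitor and enzyme.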

[2] = target: Chymotrypsinogen A (Bos taurus) (UniProt P00766); assay: The second order inactivation rate constant was expressed as inhibition of chymotrypsin (ChT). Inhibitor concentrations were 3.4-70 uM; method in brief: as §1
[3] = target: T2, Neutrophil elastase (Homo sapiens) (UniProt P08246); assay: Inhibition of human leukocyte elastase(HLE) at 0.7-1.7 uM; method in brief: as §1
T2 sequence (whole entry): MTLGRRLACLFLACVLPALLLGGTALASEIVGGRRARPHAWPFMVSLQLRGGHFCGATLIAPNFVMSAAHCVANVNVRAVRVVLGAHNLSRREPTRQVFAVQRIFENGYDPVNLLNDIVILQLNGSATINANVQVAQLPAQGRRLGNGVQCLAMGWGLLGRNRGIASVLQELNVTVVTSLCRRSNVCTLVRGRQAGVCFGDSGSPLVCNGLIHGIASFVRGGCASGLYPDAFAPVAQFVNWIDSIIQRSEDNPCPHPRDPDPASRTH

[4] = target: T1, Chymotrypsin-like elastase family member 2A (Sus scrofa); assay: The second order inactivation rate constant expressed as inhibition of porcine pancreatic elastase (PPE).Inhibitor concentrations were 0.04-2.0 mM
[5] = target: T3, Cathepsin G (Homo sapiens) (UniProt P08311); assay: The second order inactivation rate constant was expressed as inhibition of cathepsin G(Cat G).Inhibitor concentrations were 35-710 uM; No inhibition; method in brief: as §1
T3 sequence (whole entry): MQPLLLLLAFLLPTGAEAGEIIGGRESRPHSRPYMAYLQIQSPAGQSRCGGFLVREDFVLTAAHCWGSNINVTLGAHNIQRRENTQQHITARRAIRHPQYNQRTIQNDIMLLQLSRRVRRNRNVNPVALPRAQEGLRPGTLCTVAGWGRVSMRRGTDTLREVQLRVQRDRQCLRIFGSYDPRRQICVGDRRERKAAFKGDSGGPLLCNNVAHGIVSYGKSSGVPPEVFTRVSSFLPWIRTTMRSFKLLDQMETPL

[6] = target: T2, Neutrophil elastase (Homo sapiens); assay: The second order inactivation rate constant expressed as inhibition of human leukocyte elastase (HLE). Inhibitor concentrations were 0.07-710 uM; method in brief: as §1
[7] = target: Chymotrypsinogen A (Bos taurus) (UniProt P00766); assay: The second order inactivation rate constant was expressed as inhibition of chymotrypsin (ChT).Inhibitor concentrations were 360-570 uM; method in brief: as §1
[8] = target: T1, Chymotrypsin-like elastase family member 2A (Sus scrofa); assay: The second order inactivation rate constant was expressed as inhibition of porcine pancreatic elastase (PPE).Inhibitor concentrations were 2-600 uM; method in brief: as §1
[9] = Half-life for hydrolysis of compound was determined from kinetic constant.; type: ADME
Method in brief: (§2)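 Spontaneous hydrolysis in 0.1 M HEPES, 0.5 M NaCl, pH 7.5, 10% v/v DMSO final, 25 °C. Inhibitor added from 2.9–5.0 mM DMSO stock. Ring opening followed as absorbance decrease at 385 nm (ε385 = 3300 M⁻¹ cm⁻¹). Half-life from the first-order rate. Two determinations, standard errors ±15% or less.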

[10] = target: T1, Chymotrypsin-like elastase family member 2A (Sus scrofa); assay: Percent activity regained after 20h of pre-incubation before addition of hydroxylamine (Preincubated Pancreatic elastase).
Method in brief: (§3)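 Without preincubation, hydroxylamine was added immediately after inhibition at [I]/PPE 200:1, and activity was read after 17 h. With preincubation, the 1:1 [I]/PPE complex stood 20 h at room temperature in buffer before hydroxylamine was added. Activity read at 1–17 h.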

[11] = target: T1, Chymotrypsin-like elastase family member 2A (Sus scrofa); assay: Percent activity regained after 17h of incubation with hydroxylamine (Non-preincubated Pancreatic elastase).; method in brief: as §3
[12] = target: T2, Neutrophil elastase (Homo sapiens); assay: The second order inactivation rate constant was expressed as inhibition of human leukocyte elastase (HLE). Inhibitor concentrations were 0.4-4 uM; method in brief: as §1
[13] = target: T2, Neutrophil elastase (Homo sapiens); assay: The second order inactivation rate constant was expressed as inhibition of human leukocyte elastase.; method in brief: as §1
[14] = target: T3, Cathepsin G (Homo sapiens); assay: Inhibition of cathepsin G at 35-710 uM; method in brief: as §1
[15] = Half-life for hydrolysis was determined from kinetic constant.; type: ADME; method in brief: as §2
[16] = target: T2, Neutrophil elastase (Homo sapiens); assay: Inhibition of human leukocyte elastase.; method in brief: as §1
[17] = target: T1, Chymotrypsin-like elastase family member 2A (Sus scrofa); assay: Percent activity regained after 17h of incubation with hydroxylamine (Non-preincubated PPE).; method in brief: as §3
[18] = target: T2, Neutrophil elastase (Homo sapiens); assay: Second order inactivation rate constant for inhibition of human leukocyte elastase.; method in brief: as §1
[19] = target: T3, Cathepsin G (Homo sapiens); assay: The second order inactivation rate constant was expressed as inhibition of cathepsin G (Cat G).Inhibitor concentrations were 35-710 uM; method in brief: as §1
[20] = target: Chymotrypsinogen A (Bos taurus) (UniProt P00766); assay: The second order inactivation rate constant was expressed as inhibition of chymotrypsin (ChT).Inhibitor concentrations were 1.7-58 uM;No inhibition; method in brief: as §1
[21] = target: T1, Chymotrypsin-like elastase family member 2A (Sus scrofa); assay: The second order inactivation rate constant was expressed as inhibition of porcine pancreatic elastase (PPE).Inhibitor concentrations were 0.04-2.0 uM;No inhibition; conditions: in the assay text read “0.04-2.0 mM” for “0.04-2.0 uM”; method in brief: as §1

Compound: CCCOc1oc(=O)c2cc(N/C(S)=N/c3ccccc3)ccc2c1Cl
k obs / 1 [1]: 59 M⁻¹ s⁻¹
k obs / 1 [2]: 240 M⁻¹ s⁻¹
k obs / 1 [3]: > 170000 M⁻¹ s⁻¹

Compound: CC(C)(C)OC(=O)N[C@H](Cc1ccccc1)C(=O)Nc1ccc2c(Cl)c(OCCCBr)oc(=O)c2c1
K obs / 1 [5]: inactive
K obs / 1 [6]: 1480 M⁻¹ s⁻¹

Compound: CCCOc1oc(=O)c2cc(NC(=O)Nc3ccccc3)ccc2c1Cl
k obs / 1 [1]: 1600 M⁻¹ s⁻¹
k obs / 1 [2]: 5200 M⁻¹ s⁻¹
k obs / 1 [3]: 140000 M⁻¹ s⁻¹

Compound: COc1oc(=O)c2cc(NC(=O)[C@H](Cc3ccccc3)NC(=O)c3ccccc3)ccc2c1Cl
Activity regained [17]: 91%
k obs / 1 [7]: 55 M⁻¹ s⁻¹
k obs / 1 [8]: 530 M⁻¹ s⁻¹
half-life [9]: > 2880 min
Activity regained [10]: 31%
k obs / 1 [12]: 180000 M⁻¹ s⁻¹

Compound: Nc1ccc2c(Cl)c(OCCCBr)oc(=O)c2c1
K obs / 1 [4]: 10 M⁻¹ s⁻¹
half-life [15]: 192 min
K obs / 1 [6]: 4000 M⁻¹ s⁻¹
k obs / 1 [18]: 4000 M⁻¹ s⁻¹
[I] [16]: 3.4 µM
K obs / 1 [19]: 210 M⁻¹ s⁻¹

Compound: COc1oc(=O)c2cc(NC(=O)[C@H](Cc3ccccc3)NC(=O)c3ccc([N+](=O)[O-])cc3)ccc2c1Cl
k obs / 1 [7]: 30 M⁻¹ s⁻¹
k obs / 1 [8]: 64 M⁻¹ s⁻¹
Activity regained [10]: 6%
Activity regained [11]: 91%
k obs / 1 [12]: 130000 M⁻¹ s⁻¹

Compound: CCCOc1oc(=O)c2cc(NC(=O)[C@H](Cc3ccccc3)NS(=O)(=O)c3ccc(C)cc3)ccc2c1Cl
k obs / 1 [1]: 520 M⁻¹ s⁻¹
k obs / 1 [2]: 6100 M⁻¹ s⁻¹
k obs / 1 [3]: 33000 M⁻¹ s⁻¹

Compound: O=C(CCC(=O)OCc1ccccc1)Nc1ccc2c(Cl)c(OCCBr)oc(=O)c2c1
K obs / 1 [20]: inactive
K obs / 1 [6]: 3210 M⁻¹ s⁻¹
K obs / 1 [21]: inactive

Compound: COc1oc(=O)c2cc(NC(=O)[C@H](Cc3ccccc3)NC(=O)c3cccc(C)c3)ccc2c1Cl
k obs / 1 [7]: 64 M⁻¹ s⁻¹
k obs / 1 [8]: 1600 M⁻¹ s⁻¹
half-life [9]: > 2880 min
k obs / 1 [12]: 130000 M⁻¹ s⁻¹

Compound: CCCOc1oc(=O)c2cc(NC(=O)NCC)ccc2c1Cl
k obs / 1 [1]: 220 M⁻¹ s⁻¹
k obs / 1 [2]: 12000 M⁻¹ s⁻¹
k obs / 1 [3]: > 280000 M⁻¹ s⁻¹

The remaining lines, values ahead:

K obs / 1 [4]: 36 M⁻¹ s⁻¹
K obs / 1 [5]: inactive
K obs / 1 [6]: 1.2e+06 M⁻¹ s⁻¹
Compound: O=C(Nc1ccccc1)Nc1ccc2c(Cl)c(OCCBr)oc(=O)c2c1

k obs / 1 [1]: 79 M⁻¹ s⁻¹
k obs / 1 [2]: 120 M⁻¹ s⁻¹
k obs / 1 [3]: > 130000 M⁻¹ s⁻¹
Compound: CCCOc1oc(=O)c2cc(N/C(S)=N/Cc3ccccc3)ccc2c1Cl

k obs / 1 [7]: 130 M⁻¹ s⁻¹
k obs / 1 [8]: 83 M⁻¹ s⁻¹
half-life [9]: > 2880 min
Activity regained [10]: 14%
Activity regained [11]: 91%
k obs / 1 [12]: 170000 M⁻¹ s⁻¹
Compound: COc1oc(=O)c2cc(NC(=O)[C@H](Cc3ccccc3)NC(=O)c3ccc(C)cc3)ccc2c1Cl

K obs / 1 [13]: 200000 M⁻¹ s⁻¹
K obs / 1 [4]: 1000 M⁻¹ s⁻¹
K obs / 1 [14]: 410 M⁻¹ s⁻¹
half-life [15]: 144 min
[I] [16]: 0.07 µM
Compound: Nc1ccc2c(Cl)c(OCCBr)oc(=O)c2c1

K obs / 1 [5]: inactive
Compound: O=C(CCc1ccccc1)Nc1ccc2c(Cl)c(OCCCBr)oc(=O)c2c1

K obs / 1 [5]: inactive
K obs / 1 [6]: 1320 M⁻¹ s⁻¹
Compound: CC(C)(C)OC(=O)N[C@@H](Cc1ccccc1)C(=O)Nc1ccc2c(Cl)c(OCCCBr)oc(=O)c2c1
